# Laboratory results from ChEMBL document CHEMBL1921732, “Alkaloids from the Chinese vine Gnetum montanum” (J Nat Prod, 2011).
# pIC50: −log10 of the molar value. The source made the active and inactive calls. The calls are words filed in the database; no cut-off is given here.
# Tests used:
# Pseudomonas aeruginosa [1] = experiment: Antibacterial activity against Pseudomonas aeruginosa PAO1; format: functional, organism-based
# Staphylococcus aureus = experiment: Antibacterial activity against methicillin-resistant Staphylococcus aureus 01A1095 assessed as growth inhibition at 350 uM after 19 hrs; format: functional
# Method in brief: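 Strain 01A1095 optical-density viability assay in caMH broth at 1980 CFU/well. Compounds were in DMSO (final 1.75%) and added before the bacteria. Plates were incubated at 37°C until OD620 reached 0.7-0.8, cooled 30 min and read at 620 nm. Vehicle served as the uninhibited-growth control and ciprofloxacin at 500 µg/mL as the kill control in internal control wells.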
# [2] = Selectivity ratio of antimicrobial activity for Pseudomonas aeruginosa PAO1 over methicillin-resistant Staphylococcus aureus 01A1095; format: functional
# Pseudomonas aeruginosa [3] = experiment: Antibacterial activity against Pseudomonas aeruginosa PAO1 assessed as growth inhibition at 350 uM; format: functional, organism-based
# Pseudomonas aeruginosa [4] = experiment: Antibacterial activity against Pseudomonas aeruginosa PAO1 assessed as growth inhibition at 87.5 uM; format: functional; conditions: read-out: GI
# Pseudomonas aeruginosa [5] = experiment: Antibacterial activity against Pseudomonas aeruginosa PAO1 assessed as growth inhibition at 175 uM; format: functional; conditions: read-out: GI
Structure (SMILES),growth inhibition (GI) (Pseudomonas aeruginosa [3]),growth inhibition (GI) (Staphylococcus aureus),other results
O=C([O-])C(F)(F)F.Oc1cc2c(cc1O)[C@@H]1c3ccc(O)c(O)c3C[C@H]3Cc4cc(O)c(O)cc4[N+]31CC2 (some centres undefined),–,–,"pIC50 (Pseudomonas aeruginosa [1]): 5.01; MIC (Pseudomonas aeruginosa [1]): 35 µM; inhibition of growth at 350 µM (Staphylococcus aureus; 01A1095, 19 h, read-out: GI): 55%; Selectivity ratio [2]: 36"
COc1cc2c(cc1O)C(Cc1ccc(O)c(O)c1)[N+](C)(C)CC2 (racemic),inactive,inactive,–
COc1cc2c3c(cc4cc(O)c(O)cc4c3c1O)[N+](C)(C)CC2,–,inactive,inhibition of growth at 87.5 µM (Pseudomonas aeruginosa [4]): 59%
C[N+]1(C)CCc2cc(O)c(O)cc2C1Cc1ccc(O)c(O)c1 (racemic),inactive,inactive,–
COc1cc2c(cc1O)C(Cc1ccc(O)cc1)[N+](C)(C)CC2 (racemic),inactive,inactive,–
COc1cc2c3c(c1O)-c1cc(O)c(O)cc1CC3[N+](C)(C)CC2 (racemic),–,inactive,inhibition of growth at 175 µM (Pseudomonas aeruginosa [5]): 59%
